Reference: ChEMBL document CHEMBL1649090, “Discovery of (7R)-14-cyclohexyl-7-{[2-(dimethylamino)ethyl](methyl) amino}-7,8-dihydro-6H-indolo[1,2-e][1,5]benzoxazocine-11-carboxylic acid (MK-3281), a potent and orally bioavailable finger-loop inhibitor of the hepatitis C virus NS5B polymerase” (J Med Chem, 2011)
The source made the active and inactive calls. The rule behind the calls is not given here.

Tests used:
Hepatitis C virus [1] = assay: Inhibition of HCV1b NS5B delta21 polymerase after 1 hr; assay type: single protein, Hepatitis C virus subtype 1b
Method in brief: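 Enzyme inhibition IC50 measured on genotype 1b HCV NS5B polymerase truncated by 21 C-terminal residues (ΔC21).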

Hepatitis C virus [2] = assay: Antiviral activity against HCV1b infected in human Huh-7 cells assessed as inhibition of viral RNA replication after 96 hrs by ELISA assay in presence of 50% normal human serum; assay type: functional, organism-based, Hepacivirus hominis; settings: genotype 1b, Huh-7, 96 h
[3] = Intrinsic clearance in rat liver microsomes assessed per mg of protein; assay type: ADME, Microsome
[4] = Ratio of drug level in liver to plasma in Sprague-Dawley rat liver at 3 mg/kg, po after 6 hrs; assay type: ADME, organism-based; set-up: dose 3 mg/kg, route oral
Method in brief: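 Sprague-Dawley rats (n = 3) received the compound as its TFA salt in DMSO/PEG400/water 20%/60%/20%, as a single iv dose of 3 mg/kg or a single oral dose of 3 mg/kg. Liver tissue and plasma concentrations were measured 6 h after the oral dose.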

Hepatitis C virus [5] = assay: Antiviral activity against HCV1a; assay type: functional, organism-based, Hepacivirus hominis; settings: subtype 1a
[6] = Cmax in dog at 1 mg/kg, iv and 2 mg/kg, po; assay type: ADME, organism-based, Canis lupus familiaris; settings: in vivo
Method in brief: (§1)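 Single-dose PK of the bis-HCl salt, n = 3 per species (dog po n = 2). Intravenous doses: rat 3, dog 1, rhesus 2 mg/kg, in DMSO/PEG400/water 20%/60%/20%. Oral doses: rat 3, dog 2, rhesus 4 mg/kg, in PEG400 for rat and dog and PEG400/water 70%/30% for rhesus.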

[7] = Oral bioavailability in dog at 2 mg/kg, po; assay type: ADME, organism-based, Canis lupus familiaris; settings: in vivo; method in brief: as §1
[8] = AUC in rhesus monkey at 4 mg/kg, po; assay type: ADME, organism-based, Macaca mulatta; set-up: dose 4 mg/kg, route oral; settings: plasma; method in brief: as §1
[9] = Plasma protein binding in rat; assay type: ADME, cell-free; settings: read-out: PPB (converted)
[10] = Plasma protein binding in monkey; assay type: ADME, cell-free, Macaca mulatta; settings: rhesus monkey, read-out: PPB (converted)
Cytochrome P450 2C9 = Cytochrome P450 2C9 (Homo sapiens, UniProt P11712); assay: Inhibition of CYP2C9 up to 50 uM; assay type: ADME
[11] = target: Macrophage metalloelastase (Homo sapiens, UniProt P39900); assay: Inhibition of MMP12
[12] = target: T1, DNA polymerase alpha catalytic subunit (Homo sapiens) (UniProt P09884); assay: Inhibition of human DNA polymerase alpha up to 50 uM
T1 sequence (whole entry): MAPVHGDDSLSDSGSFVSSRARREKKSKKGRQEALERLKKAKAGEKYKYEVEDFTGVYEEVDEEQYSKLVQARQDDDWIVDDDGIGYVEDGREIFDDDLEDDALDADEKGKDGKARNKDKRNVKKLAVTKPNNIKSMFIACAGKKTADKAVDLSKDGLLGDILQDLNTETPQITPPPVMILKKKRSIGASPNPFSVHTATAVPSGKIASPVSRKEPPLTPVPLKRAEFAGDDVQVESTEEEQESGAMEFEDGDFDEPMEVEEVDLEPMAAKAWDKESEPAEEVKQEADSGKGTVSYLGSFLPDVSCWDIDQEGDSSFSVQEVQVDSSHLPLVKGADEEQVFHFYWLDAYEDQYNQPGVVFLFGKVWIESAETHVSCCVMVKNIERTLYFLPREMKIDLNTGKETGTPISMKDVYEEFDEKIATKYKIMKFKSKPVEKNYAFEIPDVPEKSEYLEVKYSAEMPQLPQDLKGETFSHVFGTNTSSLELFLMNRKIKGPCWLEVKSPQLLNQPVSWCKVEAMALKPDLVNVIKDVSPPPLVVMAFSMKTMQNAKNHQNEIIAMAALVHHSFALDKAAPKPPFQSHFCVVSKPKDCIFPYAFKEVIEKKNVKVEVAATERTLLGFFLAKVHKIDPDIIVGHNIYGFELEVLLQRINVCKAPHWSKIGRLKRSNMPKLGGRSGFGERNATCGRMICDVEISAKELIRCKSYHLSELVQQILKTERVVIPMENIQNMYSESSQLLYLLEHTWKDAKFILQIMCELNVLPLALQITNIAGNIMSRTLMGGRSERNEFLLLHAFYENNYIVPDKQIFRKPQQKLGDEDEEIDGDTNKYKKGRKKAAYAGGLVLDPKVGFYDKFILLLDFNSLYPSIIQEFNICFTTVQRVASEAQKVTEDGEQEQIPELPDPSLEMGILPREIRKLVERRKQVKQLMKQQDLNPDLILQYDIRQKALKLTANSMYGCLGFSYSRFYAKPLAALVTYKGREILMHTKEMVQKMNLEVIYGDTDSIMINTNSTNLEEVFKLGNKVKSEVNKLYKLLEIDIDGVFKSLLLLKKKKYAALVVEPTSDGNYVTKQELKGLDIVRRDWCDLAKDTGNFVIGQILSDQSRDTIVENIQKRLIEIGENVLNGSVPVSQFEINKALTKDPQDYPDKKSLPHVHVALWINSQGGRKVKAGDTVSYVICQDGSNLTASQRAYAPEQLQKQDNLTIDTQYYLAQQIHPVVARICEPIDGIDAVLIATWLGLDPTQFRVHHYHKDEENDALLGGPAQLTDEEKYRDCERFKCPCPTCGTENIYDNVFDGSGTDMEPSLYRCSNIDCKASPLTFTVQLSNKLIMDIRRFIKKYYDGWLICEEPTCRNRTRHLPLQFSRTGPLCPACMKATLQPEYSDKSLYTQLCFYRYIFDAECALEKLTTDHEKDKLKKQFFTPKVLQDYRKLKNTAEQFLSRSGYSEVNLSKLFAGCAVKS

Mus musculus = assay: Toxicity in SCID mouse assessed as mortality at 50 mg/kg, ip bid for 5 days; assay type: organism-based; set-up: dose 50 mg/kg, route intraperitoneal; settings: in vivo, 120 h
[13] = Plasma concentration in SCID mouse at 50 mg/kg, ip bid for 5 days measured 12 hrs after last post dose; assay type: ADME, organism-based; set-up: dose 50 mg/kg, route intraperitoneal
Method in brief: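 SCID mice (n = 3) were given 50 mg/kg by intraperitoneal injection twice daily for five consecutive days. Plasma compound level was measured 12 h after the last dose.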

Hepatitis C virus [14] = assay: Antiviral activity against HCV1b infected in humanized uPA+/+-SCID mouse assessed as reduction of viremia at 50 mg/kg, ip bid for 4 days; assay type: functional, Hepacivirus hominis; settings: route intraperitoneal
Method in brief: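 Three chimeric uPA+/+-SCID mice with human hepatocytes, infected with genotype 1b HCV, received the dose intraperitoneally twice daily for 4 days in PEG400/water 30%/70%. Three vehicle-only mice were dosed for four days as controls. Plasma HCV RNA change is reported per animal and as mean, in log10 (lower limit 315 IU/mL). Follow-up ran to day 21. Plasma trough drug was measured 12 h after the last dose.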

[15] = Plasma concentration in HCV1b infected humanized uPA+/+-SCID mouse at 10 mg/kg, ip bid for 4 days measured 12 hrs after last post dose; assay type: ADME, organism-based; set-up: dose 10 mg/kg, route intraperitoneal
Method in brief: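 Three humanized uPA+/+-SCID mice infected with genotype 1b HCV received 10 or 50 mg/kg ip twice daily for 4 days, in PEG400/water 30%/70%. Trough plasma concentration was taken 12 h after the last dose.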

Cytochrome P450 2C9, sequence (P11712 whole entry): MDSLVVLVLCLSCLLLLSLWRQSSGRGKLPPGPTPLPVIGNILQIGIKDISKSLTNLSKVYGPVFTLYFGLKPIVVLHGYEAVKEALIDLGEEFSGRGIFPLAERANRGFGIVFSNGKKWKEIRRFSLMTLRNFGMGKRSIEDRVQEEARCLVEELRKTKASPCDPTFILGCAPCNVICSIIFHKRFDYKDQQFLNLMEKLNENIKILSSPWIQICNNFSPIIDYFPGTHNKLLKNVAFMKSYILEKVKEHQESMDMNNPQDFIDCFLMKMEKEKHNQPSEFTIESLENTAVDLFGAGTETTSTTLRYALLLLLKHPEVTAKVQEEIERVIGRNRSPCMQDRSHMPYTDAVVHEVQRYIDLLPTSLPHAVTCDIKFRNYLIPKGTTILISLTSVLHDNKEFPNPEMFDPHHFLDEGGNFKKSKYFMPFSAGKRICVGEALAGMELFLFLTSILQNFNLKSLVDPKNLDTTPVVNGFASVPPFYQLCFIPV
Macrophage metalloelastase, sequence (P39900 whole entry): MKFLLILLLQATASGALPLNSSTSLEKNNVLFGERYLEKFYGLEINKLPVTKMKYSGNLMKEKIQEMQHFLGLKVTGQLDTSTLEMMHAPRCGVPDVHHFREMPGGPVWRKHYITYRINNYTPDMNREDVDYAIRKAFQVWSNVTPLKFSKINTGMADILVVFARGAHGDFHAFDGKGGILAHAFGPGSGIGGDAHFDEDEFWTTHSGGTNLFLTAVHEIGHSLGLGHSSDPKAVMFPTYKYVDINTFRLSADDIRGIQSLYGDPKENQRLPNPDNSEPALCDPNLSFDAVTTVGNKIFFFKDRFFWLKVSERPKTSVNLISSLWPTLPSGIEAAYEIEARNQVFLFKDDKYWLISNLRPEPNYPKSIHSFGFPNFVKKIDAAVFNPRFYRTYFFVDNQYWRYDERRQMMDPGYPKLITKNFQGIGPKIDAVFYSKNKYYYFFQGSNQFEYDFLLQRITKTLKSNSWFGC

Molecule `CN(C)CCN(C)[C@H]1COc2ccccc2-c2c(C3CCCCC3)c3ccc(C(=O)O)cc3n2C1` [MK-3281] has an IC50 (Hepatitis C virus [1]) of 0.006 µM, an EC50 (Hepatitis C virus [2]) of 0.11 µM and a microsomal CLint [3] of 7 µL/min/mg. The Kp at 6 h [4] was 5, the EC50 (Hepatitis C virus [5]) was 0.028 µM and the Cmax [6] was 1000 nM. For the same molecule, the bioavailability [7] was 78%, the AUC [8] was 7.4 µM·h and the fraction unbound [9] was 0.03. For the same molecule, the fraction unbound [10] was 0.074, the “inhibition (INH)” value (Cytochrome P450 2C9) was “Not Active” and the IC50 [11] was 8.3 µM. For the same molecule, the inhibition [12] was “inactive”, the Activity (Mus musculus) was “Non-toxic” and the concentration at 12 h [13] was 3600 nM. The “fold change (FC)” value (Hepatitis C virus [14]) was -3.94 and the concentration at 12 h [15] was 670 nM.
